Published values from different studies.
Each line is one published result; the experiments were not run side by side. Values after ≈ are worked out from the molar mass of the structure shown.
Organism: Candida albicans
Observed: microbial growth

SMILES | test | system | setting | quantity | result
N#Cc1c(-c2ccc(Cl)cc2Cl)c(C(N)=O)c(N)n(N)c1=O | well diffusion | ATCC10231 | 500 µg/mL | inhibition zone | 9 mm
Cc1ccccc1NC(=O)C=Cc1ccc(O)c(O)c1 | broth dilution | SC5314 |  | MIC | 32 µg/mL (≈ 119 µM)
CN(C)c1ccc(-c2c(C(N)=S)c(N)n(N)c(=O)c2C#N)cc1 | well diffusion | ATCC10231 | 500 µg/mL | inhibition zone | 17 mm
COC1=CC(=O)c2ccccc2C1=O | broth dilution | ATCC60193 | 24 h | MIC | 25 µg/mL (≈ 133 µM)
Cc1nn(-c2ccccc2)c2c1C(c1ccc(N(C)C)cc1)N(C(=O)c1ccncc1)N2 (centres unmarked) |  | MTCC183 |  | MIC | 32 µg/mL (≈ 75.4 µM)
N#Cc1c(-c2ccc(OCc3ccccc3)cc2)c(C(N)=O)c(N)n(N)c1=O | well diffusion | ATCC10231 | 500 µg/mL | inhibition zone | 10 mm
CC1CCC(C(C)C)C(OC(=O)C=Cc2ccc(O)c(O)c2)C1 (centres unmarked) | broth dilution | SC5314 |  | MIC | 8 µg/mL (≈ 25.1 µM)
O=C1C(Br)=C(Br)C(=O)c2ccccc21 | broth dilution | ATCC60193 | 24 h | MIC | 3.12 µg/mL (≈ 9.89 µM)
Cc1nn(-c2ccccc2)c2c1C(c1ccc([N+](=O)[O-])cc1)N(C(=O)c1ccncc1)N2 (centres unmarked) |  | MTCC183 |  | MIC | > 100 µg/mL
CN(C)c1ccc(-c2c(C(N)=O)c(N)n(N)c(=O)c2C#N)cc1 | well diffusion | ATCC10231 | 500 µg/mL | inhibition zone | 12 mm
COc1cc(Cc2cnc(N)nc2N)cc(OC)c1OC | broth dilution | SC5314 |  | MIC | 64 µg/mL (≈ 220 µM)
Clc1ccccc1C(c1ccccc1)(c1ccccc1)n1ccnc1 |  | MTCC183 |  | MIC | 0.5 µg/mL (≈ 1.45 µM)
Nc1ccccc1OC(=O)C=Cc1ccc(O)c(O)c1 | broth dilution | SC5314 |  | MIC | 8 µg/mL (≈ 29.5 µM)
CC(C)=CCCC(C)=CC1c2c(C)nn(-c3ccccc3)c2NN1C(=O)c1ccncc1 (centres unmarked) |  | MTCC183 |  | MIC | 32 µg/mL (≈ 74.8 µM)
O=C(C=Cc1ccc(O)c(O)c1)OCc1ccccc1 | broth dilution | SC5314 |  | MIC | 64 µg/mL (≈ 237 µM)
CC(=O)Oc1ccc(-c2c(C(N)=O)c(N)n(N)c(=O)c2C#N)cc1 | well diffusion | ATCC10231 | 500 µg/mL | inhibition zone | 12 mm
Cc1nn(-c2ccccc2)c2c1C(c1ccco1)N(C(=O)c1ccncc1)N2 (centres unmarked) |  | MTCC183 |  | MIC | > 100 µg/mL
